Results as given in ChEMBL document CHEMBL2146424, “Synthesis and structure-activity relationship of a novel class of 15-membered macrolide antibiotics known as '11a-azalides'” (2012).
In brackets after ≈: the same amount, converted by molar mass.

How the values were obtained:
[1] = tested on: Streptococcus pneumoniae; experiment: Antibacterial activity against erythromycin-susceptible Streptococcus pneumoniae ATCC 49619 by broth microdilution method; format: functional
Procedure, shortened: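 MIC read by broth microdilution following CLSI guidelines for S. pneumoniae; clarithromycin run alongside as comparator in all assays.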

[2] = tested on: Streptococcus pneumoniae; experiment: Antibacterial activity against MLSB-resistant Streptococcus pneumoniae 205 by broth microdilution method; format: functional
Procedure, shortened: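 MIC measured by broth microdilution following CLSI guidelines for S. pneumoniae; erythromycin-susceptible and erythromycin-resistant pneumococcal strains tested, with clarithromycin as comparator in every run.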

Compound | MIC [1] | MIC [2]
CO[C@]1(C)C[C@@H](C)C(=O)[C@H](C)CN(C)CCOC(=O)[C@H](C)[C@@H](O[C@H]2C[C@@](C)(OC)[C@@H](O)[C@H](C)O2)[C@H](C)[C@H]1O[C@@H]1O[C@H](C)C[C@H](N(C)C)[C@H]1O | 32 µg/mL (≈ 45.5 µM) | > 128 µg/mL
CO[C@]1(C)C[C@H](O[C@H]2[C@H](C)[C@@H](O[C@@H]3O[C@H](C)C[C@H](N(C)C)[C@H]3O)[C@](C)(O)C[C@@H](C)[C@H](N)[C@H](C)CN(C)CCOC(=O)[C@@H]2C)O[C@@H](C)[C@@H]1O | 2 µg/mL (≈ 2.9 µM) | > 128 µg/mL
CO[C@]1(C)C[C@H](O[C@H]2[C@H](C)[C@@H](O[C@@H]3O[C@H](C)C[C@H](N(C)C)[C@H]3O)[C@](C)(O)C[C@@H](C)[C@H](N)[C@H](C)CN(C)C[C@H](COCc3ccccc3)OC(=O)[C@@H]2C)O[C@@H](C)[C@@H]1O | 0.12 µg/mL (≈ 0.148 µM) | > 128 µg/mL
CO[C@]1(C)C[C@@H](C)[C@H](O)[C@H](C)CN(C)[C@@H](CN)COC(=O)[C@H](C)[C@@H](O[C@H]2C[C@@](C)(OC)[C@@H](O)[C@H](C)O2)[C@H](C)[C@H]1O[C@@H]1O[C@H](C)C[C@H](N(C)C)[C@H]1O | 64 µg/mL (≈ 87.2 µM) | > 128 µg/mL
CCN(CC)C[C@H]1COC(=O)[C@H](C)[C@@H](O[C@H]2C[C@@](C)(OC)[C@@H](O)[C@H](C)O2)[C@H](C)[C@@H](O[C@@H]2O[C@H](C)C[C@H](N(C)C)[C@H]2O)[C@](C)(OC)C[C@@H](C)[C@H](O)[C@H](C)CN1C | 128 µg/mL (≈ 162 µM) | > 128 µg/mL
CCN(CCNC(=O)O[C@H]1[C@H](C)O[C@@H](O[C@H]2[C@H](C)[C@@H](O[C@@H]3O[C@H](C)C[C@H](N(C)C)[C@H]3O)[C@](C)(O)C[C@@H](C)[C@H](N)[C@H](C)CN(C)CCOC(=O)[C@@H]2C)C[C@@]1(C)OC)[C@@H](C)c1ccccc1OC | 0.12 µg/mL (≈ 0.128 µM) | 0.5 µg/mL (≈ 0.533 µM)
CO[C@]1(C)C[C@@H](C)[C@H](O)[C@H](C)CN(C)[C@H](COCc2ccccc2)COC(=O)[C@H](C)[C@@H](O[C@H]2C[C@@](C)(OC)[C@@H](O)[C@H](C)O2)[C@H](C)[C@H]1O[C@@H]1O[C@H](C)C[C@H](N(C)C)[C@H]1O | 4 µg/mL (≈ 4.85 µM) | 64 µg/mL (≈ 77.6 µM)
CCN(CCNC(=O)O[C@H]1[C@H](C)O[C@@H](O[C@H]2[C@H](C)[C@@H](O[C@@H]3O[C@H](C)C[C@H](N(C)C)[C@H]3O)[C@](C)(O)C[C@@H](C)[C@H](N)[C@H](C)CN(C)C[C@H](COCc3ccccc3)OC(=O)[C@@H]2C)C[C@@]1(C)OC)[C@@H](C)c1ccccc1OC | 0.12 µg/mL (≈ 0.113 µM) | 0.25 µg/mL (≈ 0.236 µM)
CO[C@]1(C)C[C@@H](C)[C@H](O)[C@H](C)CN(C)CCOC(=O)[C@H](C)[C@@H](O[C@H]2C[C@@](C)(OC)[C@@H](O)[C@H](C)O2)[C@H](C)[C@H]1O[C@@H]1O[C@H](C)C[C@H](N(C)C)[C@H]1O | 2 µg/mL (≈ 2.84 µM) | > 128 µg/mL
CO[C@]1(C)C[C@@H](C)[C@H](O)[C@H](C)CN(C)[C@@H](COCc2ccccc2)COC(=O)[C@H](C)[C@@H](O[C@H]2C[C@@](C)(OC)[C@@H](O)[C@H](C)O2)[C@H](C)[C@H]1O[C@@H]1O[C@H](C)C[C@H](N(C)C)[C@H]1O | 1 µg/mL (≈ 1.21 µM) | 64 µg/mL (≈ 77.6 µM)
CO[C@]1(C)C[C@@H](C)[C@H](O)[C@H](C)CN(C)C[C@@H](COCc2ccccc2)OC(=O)[C@H](C)[C@@H](O[C@H]2C[C@@](C)(OC)[C@@H](O)[C@H](C)O2)[C@H](C)[C@H]1O[C@@H]1O[C@H](C)C[C@H](N(C)C)[C@H]1O | 1 µg/mL (≈ 1.21 µM) | 64 µg/mL (≈ 77.6 µM)
CO[C@]1(C)C[C@@H](C)[C@H](O)[C@H](C)CN(C)C[C@H](COCc2ccccc2)OC(=O)[C@H](C)[C@@H](O[C@H]2C[C@@](C)(OC)[C@@H](O)[C@H](C)O2)[C@H](C)[C@H]1O[C@@H]1O[C@H](C)C[C@H](N(C)C)[C@H]1O | 0.06 µg/mL (≈ 0.0727 µM) | 128 µg/mL (≈ 155 µM)
CO[C@]1(C)C[C@@H](C)[C@H](O)[C@H](C)CN(C)[C@@H](CCOCc2ccccc2)COC(=O)[C@H](C)[C@@H](O[C@H]2C[C@@](C)(OC)[C@@H](O)[C@H](C)O2)[C@H](C)[C@H]1O[C@@H]1O[C@H](C)C[C@H](N(C)C)[C@H]1O | 1 µg/mL (≈ 1.19 µM) | 64 µg/mL (≈ 76.3 µM)
CO[C@]1(C)C[C@@H](C)[C@H](O)[C@H](C)CN(C)C[C@H](c2ccccc2)OC(=O)[C@H](C)[C@@H](O[C@H]2C[C@@](C)(OC)[C@@H](O)[C@H](C)O2)[C@H](C)[C@H]1O[C@@H]1O[C@H](C)C[C@H](N(C)C)[C@H]1O | 0.5 µg/mL (≈ 0.64 µM) | > 128 µg/mL
CO[C@]1(C)C[C@@H](C)[C@H](O)[C@H](C)CN(C)C[C@H](CCOCc2ccccc2)OC(=O)[C@H](C)[C@@H](O[C@H]2C[C@@](C)(OC)[C@@H](O)[C@H](C)O2)[C@H](C)[C@H]1O[C@@H]1O[C@H](C)C[C@H](N(C)C)[C@H]1O | 0.12 µg/mL (≈ 0.143 µM) | 128 µg/mL (≈ 153 µM)
CO[C@]1(C)C[C@@H](C)[C@H](O)[C@H](C)CN(C)C[C@H](COc2ccccc2)OC(=O)[C@H](C)[C@@H](O[C@H]2C[C@@](C)(OC)[C@@H](O)[C@H](C)O2)[C@H](C)[C@H]1O[C@@H]1O[C@H](C)C[C@H](N(C)C)[C@H]1O | 0.25 µg/mL (≈ 0.308 µM) | 32 µg/mL (≈ 39.5 µM)
CO[C@]1(C)C[C@@H](C)[C@H](O)[C@H](C)CN(C)C[C@H](COc2ccccc2-c2ccccc2)OC(=O)[C@H](C)[C@@H](O[C@H]2C[C@@](C)(OC)[C@@H](O)[C@H](C)O2)[C@H](C)[C@H]1O[C@@H]1O[C@H](C)C[C@H](N(C)C)[C@H]1O | 0.5 µg/mL (≈ 0.564 µM) | 16 µg/mL (≈ 18 µM)
CO[C@]1(C)C[C@@H](C)[C@H](O)[C@H](C)CN(C)C[C@H](COc2cccc(-c3ccccc3)c2)OC(=O)[C@H](C)[C@@H](O[C@H]2C[C@@](C)(OC)[C@@H](O)[C@H](C)O2)[C@H](C)[C@H]1O[C@@H]1O[C@H](C)C[C@H](N(C)C)[C@H]1O | 1 µg/mL (≈ 1.13 µM) | 16 µg/mL (≈ 18 µM)
CO[C@]1(C)C[C@@H](C)[C@H](O)[C@H](C)CN(C)C[C@H](COc2ccc(-c3ccccc3)cc2)OC(=O)[C@H](C)[C@@H](O[C@H]2C[C@@](C)(OC)[C@@H](O)[C@H](C)O2)[C@H](C)[C@H]1O[C@@H]1O[C@H](C)C[C@H](N(C)C)[C@H]1O | 1 µg/mL (≈ 1.13 µM) | 8 µg/mL (≈ 9.02 µM)
CO[C@]1(C)C[C@@H](C)[C@H](O)[C@H](C)CN(C)C[C@H](COc2ccc(-c3cccnc3)cc2)OC(=O)[C@H](C)[C@@H](O[C@H]2C[C@@](C)(OC)[C@@H](O)[C@H](C)O2)[C@H](C)[C@H]1O[C@@H]1O[C@H](C)C[C@H](N(C)C)[C@H]1O | 0.5 µg/mL (≈ 0.563 µM) | 64 µg/mL (≈ 72.1 µM)
CO[C@]1(C)C[C@@H](C)[C@H](O)[C@H](C)CN(C)C[C@H](COc2ccc(-c3ccccn3)cc2)OC(=O)[C@H](C)[C@@H](O[C@H]2C[C@@](C)(OC)[C@@H](O)[C@H](C)O2)[C@H](C)[C@H]1O[C@@H]1O[C@H](C)C[C@H](N(C)C)[C@H]1O | 0.25 µg/mL (≈ 0.281 µM) | 16 µg/mL (≈ 18 µM)
CO[C@]1(C)C[C@@H](C)[C@H](O)[C@H](C)CN(C)CCOC(=O)C(C)C(=O)[C@H](C)[C@H]1O[C@@H]1O[C@H](C)C[C@H](N(C)C)[C@H]1O (mixture of isomers) | > 128 µg/mL | > 128 µg/mL
CC[C@H]1OC(=O)[C@H](C)[C@@H](O[C@H]2C[C@@](C)(OC)[C@@H](O)[C@H](C)O2)[C@H](C)[C@@H](O[C@@H]2O[C@H](C)C[C@H](N(C)C)[C@H]2O)[C@](C)(OC)C[C@@H](C)C(=O)[C@H](C)[C@@H](O)[C@]1(C)O [CLARITHROMYCIN] | 0.03 µg/mL (≈ 0.0401 µM) | > 128 µg/mL
CC[C@H]1OC(=O)[C@H](C)C(=O)[C@H](C)[C@@H](O[C@@H]2O[C@H](C)C[C@H](N(C)C)[C@H]2O)[C@](C)(OC)C[C@@H](C)C(=O)[C@H](C)[C@H]2N(CCCCn3cnc(-c4cccnc4)c3)C(=O)O[C@]12C [TELITHROMYCIN] | 4 µg/mL (≈ 4.93 µM) | > 128 µg/mL
